PHOSPHO1 block: inhibitors of human PHOSPHO1 phosphatase. Q8TCT1. recombinant PHOSPHO1, absorbance phosphatase assay. inhibition, % at 13.3 µM. hit rate 1.1% among 290,000. AID 1565; in the data active = inhibition above about 60%
Target sequence (Q8TCT1 whole entry, looked up): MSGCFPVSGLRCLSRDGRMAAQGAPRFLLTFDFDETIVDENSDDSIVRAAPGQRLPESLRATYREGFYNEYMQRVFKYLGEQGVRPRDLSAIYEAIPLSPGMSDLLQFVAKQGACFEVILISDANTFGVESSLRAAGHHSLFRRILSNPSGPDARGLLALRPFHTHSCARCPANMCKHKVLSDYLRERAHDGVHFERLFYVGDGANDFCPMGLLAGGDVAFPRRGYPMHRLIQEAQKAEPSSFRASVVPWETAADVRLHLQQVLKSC
VIM-2 inhibitor: blocks Pseudomonas aeruginosa VIM-2 metallo-beta-lactamase | inhibition, % at 5.6 µM | purified VIM-2, nitrocefin hydrolysis, epi-absorbance fluorescence | hit rate 0.89% among 290,000;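 active = inhibition above the mean of all tested compounds plus 3 SD, cutoff set per screening run, cut at about 7.5% in these data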;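 note: red hydrolysis product quenches plate fluorescence so inhibitors raise well fluorescence; 0% = enzyme with DMSO and 100% = DMSO without enzyme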
PvdQ inh: blocks Pseudomonas aeruginosa PvdQ acylase activity | purified PvdQ acylase, fluorescence plate reader | inhibition, % at 10 µM | hit rate 0.063% among 340,000 | AID 488965; in the data active = inhibition above about 30%, passing the limit was not always enough;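 note: 0% = vehicle neutral wells and 100% = reference inhibitor wells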
IMP-1 inh: inhibitors of Pseudomonas aeruginosa IMP-1 metallo-beta-lactamase; purified IMP-1, nitrocefin hydrolysis, epi-absorbance fluorescence; inhibition, % at 5.6 µM; hit rate 0.45% among 290,000; AID 1556;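 active = inhibition above the mean plus 3 SD of all compounds in the same screening run, cut at about 4.5% in these data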;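 note: 0% = IMP-1 with DMSO and 100% = DMSO wells lacking enzyme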
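System: Purified recombinant IMP-1 metallo-beta-lactamase enzyme | Measured by: Fluorescence quenching readout, ex 480/em 530 nm | Replication: Singlicate | Incubation: 15 min preincubation plus 25 min reaction at 25 °C | Evaluation: Percent inhibition from optical density relative to buffer-blank wells | Benchmarks: DMSO with and without IMP-1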
Yeast superoxide: yeast age-related superoxide inhibition as caloric restriction mimetic | S. cerevisiae aged cells, superoxide DHE fluorescence; stronger effect = lower value | hit rate 0.18% among 330,000 | superoxide response (% of plate mean), % at 10 µM;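 active = superoxide response under a set limit, about three screen SD below normal, cut at about 65% in these data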;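 note: yeast aged for seven days with compound at 30 °C before DHE staining; 100% = average MFI of all compound-treated wells on the plate with controls excluded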
An asterisk follows results filed as active; · = no result given; ! = repeats disagree. Rows were chosen to be rich in hits. Some 2.2% of all compounds tested hit in one or more screens of this group.

SMILES	PHOSPHO1 block	VIM-2 inhibitor	PvdQ inh	IMP-1 inh	Yeast superoxide
N#Cc1c2n(c3c(=S)nc[nH]c13)CCCCC2	95.9*	0.0	-8.8	-1.5	91.2
Cn1c(N)c(C#N)c2c(c1=S)COC(C)(C)C2	64.2*	-2.0	-1.0	-3.4	109.0
O=S(=O)(CCc1ccncc1)C1Cc2cccc3cccc1c23 (stereo not drawn)	32.7	-2.7	-20.4	-3.7	109.7
CCOC(=O)c1c(S(=O)(=O)NCC(=O)Nc2ccccc2)c(C)n(C)c1C	18.3	-1.3	3.0	-0.8	100.5
O=C(NC1CCCCC1)C(c1cccs1)N(C(=O)C(F)(F)F)c1ccccc1 (stereo not drawn)	-1.2	-2.0	-9.8	-1.7	94.2
O=C(CCCN1C(=O)c2cccc3cccc(c23)C1=O)NCc1ccco1	30.4	-0.1	-12.0	-2.3	99.9
CCCOc1ccc(CNC(=S)Nc2ccccc2)cc1Cl	1.2	-4.9	-3.9	-3.9	100.5
Cc1cc(NC(=O)C2C3C(=O)N(CC4CCCO4)C(C(=O)NCc4ccccc4)C34C=CC2(C)O4)no1 (stereo not drawn)	-1.9	-2.9	1.9	5.0*	103.4
CCOC(=O)C1=C(COC(=O)c2ccc(Cl)nc2)NC(=O)NC1C (stereo not drawn)	·	·	8.0	·	·
COc1cc2c(cc1OC)CN(C(=O)c1cc(S(=O)(=O)N3CCOCC3)c(Cl)cc1Cl)CC2	22.2	-2.5	-14.7	-4.5	114.1
COc1cccc(/C=C2\Oc3cc(OCC(=O)N4Cc5ccccc5C[C@H]4C(=O)O)ccc3C2=O)c1	7.9	9.8*	-1.6	-0.8	138.6
O=C(CN1C(=O)/C(=C/c2ccccc2)SC1=S)NC1C=CS(=O)(=O)C1 (stereo not drawn)	18.3	-0.7	-3.1	0.7	95.2
Cc1cccc(OCC(=O)NNC(=O)c2ccc3nc[nH]c3c2)c1	·	·	-3.7	·	82.3
CCN(CC)S(=O)(=O)c1cccc(-c2n[nH]c(=S)n2/N=C/c2ccc(Br)cc2)c1	69.5*	-2.4	8.9	-5.9	92.3
COc1ccc(NC(=O)CCC(=O)Nc2nnc(C(F)(F)F)s2)c(OC)c1	-4.9	-3.3	-3.6	4.9*	96.6
Cc1ccccc1C(=O)NNC(=O)Nc1ccccc1	27.5	-3.6	·	-3.4	124.0
Cc1ncc([N+](=O)[O-])n1CC(=O)N/N=C/c1ccccc1F	67.7*	-2.3	3.0	-3.1	105.4
CCOC(=O)CCCc1sc(N)nc1-c1[nH]c(=O)[nH]c1C	87.5*	-5.6	20.4	-5.4	102.0
Nc1c(-c2ccccc2)cnn1-c1cccc([N+](=O)[O-])c1	64.6*	-2.7	11.3	-1.0	115.9
CCOc1ccc(NC(=O)CN(C)C(=O)c2ccccc2SCc2c(C)noc2C)cc1OCC	·	·	-10.8	·	89.5
CCOc1ccccc1C(=O)N/N=C/c1cccc2cccnc12	4.4	9.2*	-3.6	-4.8	103.8
COc1ccc2ccccc2c1C1CC(=O)N2CN(Cc3ccco3)CSC2=C1C#N (stereo not drawn)	71.9*	0.7	-15.6	-3.9	87.2
CCc1nc(SCC(=O)O)c2c3c(sc2n1)COC(C)(C)C3	18.5	8.1*	-9.5	-1.2	106.7
NC(=O)C1CCN(C(=O)COc2ccc3c(c2)oc(=O)c2ccccc23)CC1	29.1	11.7*	4.7	-1.1	88.8
CC(=O)N/C(=C\c1ccccc1)C(=O)OCc1cccc(S(=O)(=O)N(C)C)c1	·	0.9	-14.7	1.0	98.5
SMILES	PHOSPHO1 block	VIM-2 inhibitor	PvdQ inh	IMP-1 inh	Yeast superoxide
Cc1nc(SCC(=O)Nc2ccccc2)c2oc3ccccc3c2n1	22.9	-2.7	-17.5	1.3	84.5
Cc1cccc(N(CC(N)=O)C2SC(=O)N(c3ccccc3)C2=O)c1 (stereo not drawn)	29.4	-2.5	-2.6	6.6*	83.7
CCOc1cc(C(N)=O)cc(OCC)c1OCC	11.3	0.8	-2.2	-2.1	92.1
S=c1nc[nH]c2c1sc1nc(-c3ccccc3)c3c(c12)CCCC3	4.1	0.9	-8.3	15.8*	118.6
CCOC(=O)c1ccc(S(=O)(=O)N2CCN(C(=O)C3CSC4(C)CCC(=O)N34)CC2)cc1 (stereo not drawn)	·	·	7.4	·	81.6
CC(C)(C)c1ccc(C(=O)NCC(=O)OCC(=O)Nc2nc(-c3ccc(F)cc3)cs2)cc1	61.6*	0.5	-10.5	-1.5	102.1
CCCNCC(O)Cn1c2ccccc2n2c(=O)cc(C)c(C#N)c12 (stereo not drawn)	6.6	8.5*	-12.1	0.4	96.8
COc1cccc(C(=O)N2CCN(C3CCN(Cc4ccccc4)CC3)CC2)c1OC	10.0	0.8	-1.7	-0.6	92.2
CSCCC(NC(=O)c1ccc(Cl)cc1Cl)C(=O)NCC(c1cccs1)N(C)C (stereo not drawn)	·	·	-1.7	·	·
CCn1c(=O)c2cc(C(=O)NCC(OC)OC)sc2c2ccccc21	15.3	6.7	-1.5	-4.7	96.6
Cc1cc(C)cc(N2CC(C)Cn3c2nc2c3c(=O)[nH]c(=O)n2C)c1 (stereo not drawn)	19.9	8.6*	-17.1	-4.7	87.7
CN1CCN(C(=O)CCN2C(=O)/C(=C\c3ccc(Cl)cc3Cl)SC2=S)CC1	83.6*	0.8	24.4	0.5	86.0
COc1ccc(O)c(C(=O)c2cc(C#N)c(=O)n(CC3CCCO3)c2)c1 (stereo not drawn)	64.4*	-3.0	-1.4	-1.1	94.8
CC(=O)C(Sc1nn(C)c(=S)s1)C(=O)Nc1ccccc1 (stereo not drawn)	97.5*	-3.1	-11.1	-3.4	97.2
CCOc1ccc2nc(NC(=S)NCc3ccccc3)sc2c1	71.9*	-6.5	-4.2	-3.5	98.2
C=CCNc1nc(NC(C)(C)CO)nc(OCC)n1	28.7	-5.2	-9.3	28.0*	97.1
Cc1cc(C)c(C)c(S(=O)(=O)N(C)CCc2ccccn2)c1C	·	·	3.5	·	78.1
S=C(NN=C1C2CC3CC(C2)CC1C3)Nc1ccccc1	92.1*	-1.1	-3.9	-4.5	104.0
CCOC(=O)c1ccc(N2C(=O)C(C)=C(C)C2=O)cc1	10.7	-2.4	37.6*	0.8	98.7
O=C(CCCn1c(=O)c2cccn2c2cccnc21)NCc1cccc(Br)c1	27.9	4.2	-1.1	7.2*	113.3
CSc1nnc(NC(=O)CCc2ccccc2)s1	82.4*	-2.9	17.3	-1.6	91.9
Cc1nnc(SCC(=O)NCc2ccc3c(c2)OCO3)n1C	20.7	-2.9	-2.1	-3.0	108.8
COC(=O)c1ccc(-c2nc3ccccc3[nH]2)cc1	2.1	-5.6	40.2*	-2.2	88.9
COc1cccc2sc3ccc(NCCC4CCCN4C)cc3c(=O)c12 (stereo not drawn)	20.2	8.4*	-8.3	-0.7	99.2
Cc1csc(SCC(=O)Nc2cc([N+](=O)[O-])ccc2F)n1	·	·	-7.0	·	96.3
COc1ccc(C(=O)CSc2nnc(-c3cccnc3)n2Cc2ccco2)cc1	92.4*	-1.2	-9.9	-2.9	107.6
CCc1cc(CNC(=O)c2ccc(OC3CCN(C(C)=O)CC3)c(OC)c2)on1	67.0*	-2.1	0.2	-2.7	86.5
CCOC(=O)c1c(S(=O)(=O)NCC(=O)Nc2cccc(C)c2)c(C)n(C)c1C	69.7*	-0.5	-17.4	-1.1	88.3
Cc1cc(C(=O)CSc2nnc(NCc3ccccc3)s2)c(C)n1C	91.1*	-0.9	-3.5	-2.5	109.2

Bioassay records from PubChem.
